Assay results taken from PMC7114156 (Antiviral Research, 2009).
Marks after values point to notes of the source that are not given here.

Columns and labels:
W12 cells = assay: mRNA measurement by RT-qPCR in W12 cells; type: cell-based, human
Method in brief: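 RNA was taken 0, 24 and 48 h after adding test compound; W12 cells were grown in 75 cm² flasks and washed in chilled PBS. 546 Pathway Set genes were run in quadruplicate by RT-qPCR: 10 μl reactions, primers 900 nM, probes 100 nM final. Ct was normalised to GAPDH, with dCt = Ct(control) − Ct(treated) and a two-sided t-test. Fold change was F = 2^dCt where p ≤ 0.05.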

IFIT1 promoter = assay: Luciferase assay, luciferase under control of the IFIT1 promoter in HEK293 cells; type: cell-based, human; details: 10 and 30 nM, over a 48-h period
[1] = W12 cells, 100 nM, 24 h, not significantly different from 1
[2] = W12 cells, 100 nM, 48 h, not significantly different from 1

Structure (SMILES): O=C(N[C@@H]1CCCc2c1[nH]c1ccc(Cl)cc21)c1ccccn1 [GSK983, N-[(1R)-6-Chloro-2,3,4,9-tetrahydro-1H-carbazol-1-yl]-2-pyridinecarboxamide]
- Fold increase due to GSK983, OAS1 mRNA (W12 cells; W12 cells, 10 nM, 48 h): 1.7 fold
- Fold increase due to GSK983, OAS2 mRNA (W12 cells; W12 cells, 10 nM, 48 h): 1.8 fold
- Fold increase due to GSK983, OASL mRNA (W12 cells; W12 cells, 10 nM, 48 h): 2.2 fold
- Fold increase due to GSK983, SNAP25 mRNA (W12 cells; W12 cells, 10 nM, 48 h): 3.7 fold
- Fold increase due to GSK983, TLR5 mRNA (W12 cells; W12 cells, 10 nM, 48 h): 1.7 fold
- Fold increase due to GSK983, TNFSF10 mRNA (W12 cells; W12 cells, 10 nM, 48 h): 1.8 fold
- Fold increase due to GSK983, CCL5 mRNA (W12 cells; W12 cells, 100 nM, 24 h): 3.1 fold
- Fold increase due to GSK983, CEL mRNA (W12 cells; W12 cells, 100 nM, 24 h): 3.0 fold
- Fold increase due to GSK983, COL10A1 mRNA (W12 cells; W12 cells, 100 nM, 24 h): 3.6 fold
- Fold increase due to GSK983, CPT1B mRNA (W12 cells; W12 cells, 100 nM, 24 h): 3.2 fold
- Fold increase due to GSK983, CSF2 mRNA (W12 cells; W12 cells, 100 nM, 24 h): 3.7 fold
- Fold increase due to GSK983, DCN mRNA (W12 cells; W12 cells, 100 nM, 24 h): 2.3 fold
- Fold increase due to GSK983, DMPK mRNA (W12 cells; W12 cells, 100 nM, 24 h): 2.9 fold
- Fold increase due to GSK983, FMOD mRNA (W12 cells; W12 cells, 100 nM, 24 h): 1.7 fold
- Fold increase due to GSK983, IFI6 mRNA (W12 cells; W12 cells, 100 nM, 24 h): 2.3 fold
- Fold increase due to GSK983, IFI16 mRNA (W12 cells; W12 cells, 100 nM, 24 h): 1.3 fold
- Fold increase due to GSK983, IFI44 mRNA (W12 cells; W12 cells, 100 nM, 24 h): 2.9 fold
- Fold increase due to GSK983, IFIT1 mRNA (W12 cells; W12 cells, 100 nM, 24 h): 5.5 fold
- Fold increase due to GSK983, IL6 mRNA (W12 cells; W12 cells, 100 nM, 24 h): 3.8 fold
- Fold increase due to GSK983, IL8 mRNA (W12 cells; W12 cells, 100 nM, 24 h): 2.1 fold
- Fold increase due to GSK983, IRF3 mRNA (W12 cells; W12 cells, 100 nM, 24 h): 1.5 fold
- Fold increase due to GSK983, IRF9 mRNA (W12 cells; W12 cells, 100 nM, 24 h): 1.6 fold
- Fold increase due to GSK983, ISG15 mRNA (W12 cells; W12 cells, 100 nM, 24 h): 4.3 fold
- Fold increase due to GSK983, LRP1 mRNA (W12 cells; W12 cells, 100 nM, 24 h): 3.7 fold
- Fold increase due to GSK983, NR1H3 mRNA (W12 cells; W12 cells, 100 nM, 24 h): 6.8 fold
- Fold increase due to GSK983, OAS1 mRNA (W12 cells; W12 cells, 100 nM, 24 h): 2.2 fold
- Fold increase due to GSK983, OAS2 mRNA (W12 cells; W12 cells, 100 nM, 24 h): 1.9 fold
- Fold increase due to GSK983, OASL mRNA (W12 cells; W12 cells, 100 nM, 24 h): 6.7 fold
- Fold increase due to GSK983, TLR5 mRNA (W12 cells; W12 cells, 100 nM, 24 h): 2.4 fold
- Fold increase due to GSK983, TNFSF10 mRNA (W12 cells; W12 cells, 100 nM, 24 h): 4.3 fold
- Fold increase due to GSK983, ERN2 mRNA (W12 cells; [1]): 1.7 ^b fold
- Fold increase due to GSK983, LIFR mRNA (W12 cells; [1]): 1.3 ^b fold
- Fold increase due to GSK983, SNAP25 mRNA (W12 cells; [1]): 1.7 ^b fold
- Fold increase due to GSK983, CCL5 mRNA (W12 cells; W12 cells, 100 nM, 48 h): 47.4 fold
- Fold increase due to GSK983, CEL mRNA (W12 cells; W12 cells, 100 nM, 48 h): 10.6 fold
- Fold increase due to GSK983, COL10A1 mRNA (W12 cells; W12 cells, 100 nM, 48 h): 2.4 fold
- Fold increase due to GSK983, CPT1B mRNA (W12 cells; W12 cells, 100 nM, 48 h): 6.4 fold
- Fold increase due to GSK983, CSF2 mRNA (W12 cells; W12 cells, 100 nM, 48 h): 4.9 fold
- Fold increase due to GSK983, DCN mRNA (W12 cells; W12 cells, 100 nM, 48 h): 15.4 fold
- Fold increase due to GSK983, DMPK mRNA (W12 cells; W12 cells, 100 nM, 48 h): 4.1 fold
- Fold increase due to GSK983, ERN2 mRNA (W12 cells; W12 cells, 100 nM, 48 h): 2.8 fold
- Fold increase due to GSK983, FMOD mRNA (W12 cells; W12 cells, 100 nM, 48 h): 2.5 fold
- Fold increase due to GSK983, IFI6 mRNA (W12 cells; W12 cells, 100 nM, 48 h): 7.3 fold
- Fold increase due to GSK983, IFIT1 mRNA (W12 cells; W12 cells, 100 nM, 48 h): 5.5 fold
- Fold increase due to GSK983, IL6 mRNA (W12 cells; W12 cells, 100 nM, 48 h): 10.2 fold
- Fold increase due to GSK983, IL8 mRNA (W12 cells; W12 cells, 100 nM, 48 h): 2.3 fold
- Fold increase due to GSK983, ISG15 mRNA (W12 cells; W12 cells, 100 nM, 48 h): 9.3 fold
- Fold increase due to GSK983, LIFR mRNA (W12 cells; W12 cells, 100 nM, 48 h): 2.2 fold
- Fold increase due to GSK983, LRP1 mRNA (W12 cells; W12 cells, 100 nM, 48 h): 3.5 fold
- Fold increase due to GSK983, NR1H3 mRNA (W12 cells; W12 cells, 100 nM, 48 h): 2.7 fold
- Fold increase due to GSK983, OAS1 mRNA (W12 cells; W12 cells, 100 nM, 48 h): 5.0 fold
- Fold increase due to GSK983, OAS2 mRNA (W12 cells; W12 cells, 100 nM, 48 h): 2.9 fold
- Fold increase due to GSK983, OASL mRNA (W12 cells; W12 cells, 100 nM, 48 h): 10.9 fold
- Fold increase due to GSK983, SNAP25 mRNA (W12 cells; W12 cells, 100 nM, 48 h): 4.7 fold
- Fold increase due to GSK983, TLR5 mRNA (W12 cells; W12 cells, 100 nM, 48 h): 3.1 fold
- Fold increase due to GSK983, TNFSF10 mRNA (W12 cells; W12 cells, 100 nM, 48 h): 8.4 fold
- Fold increase due to GSK983, IFI16 mRNA (W12 cells; [2]): 1.2 ^b fold
- Fold increase due to GSK983, IRF3 mRNA (W12 cells; [2]): 1.2 ^b fold
- Number of genes of the Pathway Set with significant increases in expression (W12 cells; W12 cells, at both 10 and 100 nM, 546 genes): 22 genes
- Expression of the three interferons (alpha, beta, and gamma), PKR and Mx1 (W12 cells; data not shown): not induced
- Induction of luciferase under control of the IFIT1 promoter (IFIT1 promoter): Strong induction
